Series [1] relates to pAKT in T47D (PI3Kα^H1047R) cells. The experiment in a line: pAKT AlphaLISA assay, T47D. Type of series: cell-based. The following applies: for IC50: Homo sapiens, T47D, 24 h, read-out: pAKT AlphaLISA IC50 T47D, T47D (PI3Kα^H1047R), inhibition of pAKT formation after 24 h of treatment. Background: In Alpha technology, singlet oxygen from a donor bead excites a nearby acceptor bead.

For series [2], the system named is pAKT in SKBR3 (PI3Kα^WT) cells. Description: pAKT AlphaLISA assay, SKBR3. Type of series: cell-based. The following applies: Homo sapiens, SK-BR-3, 24 h, read-out: pAKT AlphaLISA IC50 SKBR3.
Series [3] relates to T47D (PI3Kα^H1047R) cells. The experiment in a line: Viability assay. The conditions noted are these: for viability selectivity 1047R/WT IC50: T47D vs SKBR3 viability IC50. Type of series: cell-based.
The nature of series [4]: Intrinsic clearance in human hepatocytes. Type of series: in vitro ADME.
A short description of series [5]: Intrinsic clearance in mouse hepatocytes. Type of series: in vitro ADME. The method, boiled down:
(§1)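 CLint was derived by scaling in vitro half-lives measured in pooled hepatocytes.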

A short description of series [6]: Intrinsic clearance in rat hepatocytes. Type of series: in vitro ADME. The method, boiled down:
as §1

Series [7] in a line: Intrinsic clearance in dog hepatocytes. Type of series: in vitro ADME. The gist of the method: as §1
The nature of the next series: Mouse pharmacokinetics. Type of series: in vivo, CD-1 Mouse.
The next series in a line: Rat pharmacokinetics. It is filed as in vivo. The conditions noted are these: male, Sprague-Dawley, plasma, iv, 3 mg/kg.
The subject of series [8] is pAKT in HCC1954 tumors (PI3Kα^H1047R). Description: Single dose pharmacodynamic study, HCC1954 tumor model. Type of series: in vivo, mouse. The following applies: PO 100 or 300 mg/kg single dose. The method, boiled down: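 Mice carried xenografts of HCC1954, an ER-/HER2+ human breast tumour line with endogenous PI3Kα H1047R. They received a single dose of test compound, and tumour pAKT modulation was measured at 1 h and at 8 h post dose.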

A short description of series [9]: Metabolite ID in human hepatocytes. Type of series: in vitro ADME.

Molecules are shown by their SMILES.

In the case of `Cc1cc([C@@H](C)Nc2ccccc2C(=O)O)c2nc(N3CCCCC3)c(C(F)(F)F)c(=O)n2c1` [Compound 13], the IC50 (in general, the concentration at which inhibition is half-maximal) in [1] was 28 nM; in series [2], greater than 10000 nM.
Regarding `Cc1cc(C(C)Nc2ccccc2C(=O)O)c2nc(N3CCC(C)(C)CC3)n(C)c(=O)c2c1` (stereo not shown) [Compound 9], in series [1], the IC50 was 179 nM. Besides, the “fold decrease in potency (viability) compared to compound 4” value in [3] (T47D viability) is listed as 39 fold.
As to `Cc1cc([C@@H](C)Nc2ccccc2C(=O)O)c2nc(N3CCCCC3)c(C)c(=O)n2c1` [Compound 8], the IC50 in [1] was found to be 3 nM; in [2] it was 1460 nM. Further, the “viability selectivity 1047R/WT IC50” value in series [3] is listed as greater than 83.
Consider `Cc1cc([C@@H](C)Nc2ccccc2C(=O)O)c2nc(N3CCCCC3)c(F)c(=O)n2c1` [Compound 11], for which the values for the IC50 in series [1] and in [2] were 0.3 nM and greater than 10000 nM, respectively.
As to `Cc1cc([C@@H](C)Nc2ccccc2C(=O)O)c2nc(N3CCC(F)(F)CC3)c(C#N)c(=O)n2c1` [Compound 17, (R)-2-((1-(3-Cyano-2-(4,4-difluoropiperidin-1-yl)-7-methyl-4-oxo-4H-pyrido[1,2-a]pyrimidin-9-yl)ethyl)amino)benzoic Acid], in series [4], the “fold decrease of intrinsic clearance in human hepatocytes compared to 12” value turned out to be 3 fold. The CLint scaled (commonly a measure of how fast metabolising enzymes remove a compound, apart from limits set by blood flow) in series [5] was 304 mL/min/kg; in series [6], 70 mL/min/kg; in series [7] it was 104 mL/min/kg. For the same compound, the clearance (as a rule, the volume of plasma or blood freed of the substance per unit of time) in the series “Mouse pharmacokinetics” (female, CD-1, mouse, plasma, iv, 3 mg/kg) is 180 mL/min/kg; in “Rat pharmacokinetics”, 46 mL/min/kg. Moreover, the bioavailability in rodents in “Mouse pharmacokinetics” (rodents (mouse and rat)) is 48–57 %F. For the same compound, the “pAKT inhibition after oral dosing” value in series [8] is “negligible inhibition of pAKT”. Further, the “metabolite identified in human hepatocytes” value in series [9] is on record as “glucuronidation of the benzoic acid was the only discernible metabolite”.
With `Cc1cc([C@@H](C)Nc2ccccc2C(=O)O)c2oc(N3CCC(C)(C)CC3)c(C)c(=O)c2c1` [Compound 4, reference compound], the half-maximal inhibitory concentration (IC50) in series [1] turned out to be 3 nM; in [2], 3180 nM.
In the same order, the values of `Cc1ccccc1C1NC(=O)c2cc(NC3COC3)cc(NC(=O)c3csc4ccccc34)c21` (stereo not shown) [Compound 5, reference compound] are 332 nM and 115 nM.
As for `Cc1cc([C@@H](C)Nc2ccc(Cl)cc2C(=O)O)c2nc(N3CCC(F)(F)CC3)c(C#N)c(=O)n2c1` [Compound 24], the IC50 in series [1] is 15 nM.
Turning to `Cc1cc([C@@H](C)Nc2ccccc2C(=O)O)c2nc(N3CCCCC3)c(C(N)=O)c(=O)n2c1` [Compound 14], the IC50 in series [1] and in [2] was greater than 10000 nM each time.
Regarding `Cc1cc([C@@H](C)Nc2ccccc2C(=O)O)c2nc(N3CCCCC3)cc(=O)n2c1` [Compound 7], the IC50 in [1] turned out to be 78 nM; in series [2], 5890 nM. Also, in series [3], the “viability selectivity 1047R/WT IC50” value is given as greater than 9.
For the compound `Cc1cc(C(C)Nc2ccccc2C(=O)O)c2nc(N3CCCCC3)ncc2c1` (stereo not shown) [Compound 10], the IC50 in [1] stood at 2540 nM.
For the compound `Cc1cc([C@@H](C)Nc2ccccc2C(=O)O)c2nc(C3CCC(F)(F)CC3)c(C#N)c(=O)n2c1` [Compound 19], in series [3] (on replacing the piperidine nitrogen (4,4-difluorocyclohexane)), the “fold loss in potency in T47D cellular viability assay” value came out at 5 fold.
Turning to `Cc1cc([C@@H](C)Nc2ccccc2C(=O)O)c2nc(N3CCCCC3)c(C#N)c(=O)n2c1` [Compound 12], the values for the IC50 in [1] and in series [2] were 1 nM and 4740 nM, respectively. In addition, the “fold more potent than 8” value in series [1] (pAKT T47D) stood at 3 fold. In addition, the “fold more stable in human hepatocytes than 8” value in [4] (Clint human hepatocytes) is listed as 4 fold.

Source of the values: publication PMC10983000 (Journal of Medicinal Chemistry, 2024).
